Activity calls are given as the source filed them. The calls are words filed in the database; no cut-off is given here.
Key:
[1] = biological target: Signal transducer and activator of transcription 3 (Mus musculus) (UniProt P42227); test: Inhibition of STAT3 in mouse Ba/F3 NPM-ALK cells at 50 nM; type: cell-based; details: TDE = time-dependent effect
Summary of the method: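 Ba/F3 NPM-ALK or Karpas-299 cells held at 50 nM for times from 15 min onward. Phospho-NPM-ALK and phospho-STAT3 read by Western blot.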

KARPAS-299 [2] = test: Inhibition of RAS/RAF/MAPK signaling in human Karpas299 cells assessed as ERK phosphorylation; type: cell-based
Summary of the method: (§1)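 Karpas-299 cells treated for 4 h with increasing concentrations or DMSO. Phospho-ERK and phospho-Akt read by Western blot.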

KARPAS-299 [3] = test: Inhibition of PI3K/Akt signaling in human Karpas299 cells assessed as Akt phosphorylation; type: cell-based; summary of the method: as §1
BaF3 = test: Induction of apoptosis in mouse parental Ba/F3 cells at 50 nM after 48 hrs by annexin V assay; type: functional, cell-based
Summary of the method: (§2)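 Parental Ba/F3 (with IL-3), Ba/F3 NPM-ALK or SU-DHL-1 cells treated with 50 nM or DMSO for 48 h. Annexin V/7-AAD staining read by flow cytometry; percent Annexin V-positive cells counted.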

SU-DHL-1 = test: Induction of apoptosis in human SUDHL1 cells at 50 nM after 48 hrs by annexin V assay; type: functional; summary of the method: as §2
KARPAS-299 [4] = test: Induction of apoptosis in human Karpas299 cells at 50 nM after 48 hrs by annexin V assay; type: functional; details: in the assay text read “72 hrs” for “48 hrs”
Summary of the method: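 Karpas-299 cells given 50 nM or DMSO, with flow cytometry every 24 h up to 72 h. Annexin V staining gave the percent of positive cells.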

KARPAS-299 [5] = test: Cell cycle arrest in human Karpas299 cells by accumulation in G1 phase at 25 nM after 72 hrs; type: functional
Summary of the method: (§3)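 Karpas-299 cells exposed to 25 nM or DMSO for 24, 48 and 72 h, then fixed, stained with propidium iodide and analyzed for cell cycle distribution by flow cytometry. Three separate experiments.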

KARPAS-299 [6] = test: Cell cycle arrest in human Karpas299 cells by accumulation in S phase at 25 nM after 72 hrs; type: functional; summary of the method: as §3
[7] = Cmax in human Karpas299 cells xenografted SCID beige mouse at 20 mg/kg, po; type: ADME, organism-based, KARPAS-299; set-up: dose 20 mg/kg, route oral; details: in vivo
Summary of the method: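 Mice given a single oral dose of 20 mg/kg as a solution in 10% 1-methyl-2-pyrrolidinone/90% PEG 300. Plasma levels measured to give Cmax, bioavailability and elimination half-life.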

Mus musculus [8] = test: Toxicity in human Karpas299 cells xenografted in SCID beige mouse at 10 mg/kg, po; type: organism-based, KARPAS-299; set-up: dose 10 mg/kg, route oral; details: in vivo
Summary of the method: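 Female Fox Chase SCID_Beige mice bearing i.v. Karpas-299 cells received 10 mg/kg orally once daily from 72 h after injection. Watched for signs of compound- or disease-related toxicity.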

BCR-ABL = test: Antilymphomal activity against mouse Ba/F3 BCR-ABL cells xenografted in SCID beige mouse assessed as reduction in bioluminescence signal at 10 mg/kg, po once daily after 2 weeks; type: functional, organism-based; set-up: dose 10 mg/kg
Summary of the method: (§4)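 Female Fox Chase SCID_Beige mice injected in the tail vein with 1 × 10⁶ luciferase-expressing Ba/F3 BCR-ABL or Ba/F3 NPM-ALK cells. From 72 h, 10 mg/kg given orally once daily in 10% 1-methyl-2-pyrrolidinone/90% PEG 300, or vehicle. Bioluminescence imaged after 2 weeks; spleens weighed.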

[9] = Antilymphomal activity against mouse Ba/F3 NPM-ALK cells xenografted in SCID beige mouse assessed as reduction in bioluminescence signal at 10 mg/kg, po once daily after 2 weeks relative to control; type: functional; set-up: scale not given: the % may be the effect or the level left; summary of the method: as §4
Mus musculus [10] = test: Toxicity in mouse Ba/F3 NPM-ALK cells xenografted in SCID beige mouse assessed as reduction in spleen weight at 10 mg/kg, po; type: organism-based; set-up: dose 10 mg/kg, route oral; scale not given: the % may be the effect or the level left; details: in vivo
KARPAS-299 [11] = test: Antilymphomal activity against human Karpas299 cells xenografted in SCID beige mouse assessed as reduction in NPM-ALK phosphorylation after 3.5 weeks of […] at 10 mg/kg for 3 days; type: functional, organism-based; set-up: dose 10 mg/kg
Summary of the method: (§5)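 Female Fox Chase SCID_Beige mice given 1 × 10⁶ Karpas-299 cells by tail vein. Treatment began at 3.5 weeks, once palpable lymphomas had formed. Drug at 10 mg/kg or vehicle for 3 days, 3 mice per arm. Killed 4 h after the third dose. Excised lymph nodes immunoblotted for NPM-ALK and Stat3 phosphorylation.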

KARPAS-299 [12] = test: Antilymphomal activity against human Karpas299 cells xenografted in SCID beige mouse assessed as reduction in downstream target STAT3 phosphorylation after 3.5 weeks of […] at 10 mg/kg for 3 days; type: functional, organism-based; set-up: dose 10 mg/kg; summary of the method: as §5
KARPAS-299 [13] = test: Antilymphomal activity against human Karpas299 cells xenografted in SCIDbeige mouse assessed as reduction in CD30 expression in lymph nodes after 3.5 weeks of […] at 10 mg/kg for 3 days; type: functional, organism-based; set-up: dose 10 mg/kg
Summary of the method: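 Female Fox Chase SCID_Beige mice given Karpas-299 cells i.v. and left 3.5 weeks until lymphomas were palpable. Then dosed at 10 mg/kg or vehicle for 3 days. Killed 4 h after the third dose. Excised lymph node sections scored for CD30 by immunohistochemistry.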

KARPAS-299 [14] = test: Inhibition of human Karpas299 cells assessed as reduction in CD30 receptor expression on cell surface after 24 hrs; type: functional; set-up: scale not given: the % may be the effect or the level left
Summary of the method: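 Karpas-299 cells cultured with drug for 24 h. Surface CD30 receptor expression then measured.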

Signal transducer and activator of transcription 3 (Mus musculus), sequence (P42227 whole entry): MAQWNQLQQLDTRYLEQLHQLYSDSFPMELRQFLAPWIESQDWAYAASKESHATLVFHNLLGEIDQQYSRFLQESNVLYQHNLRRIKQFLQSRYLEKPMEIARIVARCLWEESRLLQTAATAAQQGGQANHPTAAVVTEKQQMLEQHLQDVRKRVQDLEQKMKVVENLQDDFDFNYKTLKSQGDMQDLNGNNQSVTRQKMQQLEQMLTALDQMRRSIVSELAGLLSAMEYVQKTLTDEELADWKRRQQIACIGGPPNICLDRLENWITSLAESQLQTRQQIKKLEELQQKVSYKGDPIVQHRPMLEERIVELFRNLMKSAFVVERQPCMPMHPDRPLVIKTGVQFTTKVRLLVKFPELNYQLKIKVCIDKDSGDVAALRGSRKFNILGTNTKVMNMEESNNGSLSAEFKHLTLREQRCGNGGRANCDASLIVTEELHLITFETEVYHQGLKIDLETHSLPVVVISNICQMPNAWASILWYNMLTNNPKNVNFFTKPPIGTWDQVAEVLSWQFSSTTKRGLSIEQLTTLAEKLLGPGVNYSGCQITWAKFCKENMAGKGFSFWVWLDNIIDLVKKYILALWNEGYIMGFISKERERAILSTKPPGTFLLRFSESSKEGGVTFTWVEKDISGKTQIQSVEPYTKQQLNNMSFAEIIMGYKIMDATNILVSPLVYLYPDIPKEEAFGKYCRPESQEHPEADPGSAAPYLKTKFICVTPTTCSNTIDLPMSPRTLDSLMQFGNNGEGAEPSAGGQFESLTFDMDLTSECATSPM

Structure (SMILES): COc1cc(N2CCC(N3CCN(C)CC3)CC2)ccc1Nc1ncc(Cl)c(Nc2ccccc2S(=O)(=O)C(C)C)n1 [TAE-684]
- Activity [1]: tde
- Activity (KARPAS-299 [2]): Dose-dependent effect
- Activity (KARPAS-299 [3]): Dose-dependent effect
- Activity (BaF3): inactive
- Activity (SU-DHL-1): 70%
- Activity (KARPAS-299 [4]): 20%
- Activity (KARPAS-299 [5]): 72%
- Activity (KARPAS-299 [6]): 14%
- Cmax [7]: 800 nM
- Activity (Mus musculus [8]): Non-toxic
- Activity (BCR-ABL): inactive
- Activity [9]: >99%
- Activity (Mus musculus [10]): 80%
- Activity (KARPAS-299 [11]): Active
- Activity (KARPAS-299 [12]): Active
- Activity (KARPAS-299 [13]): Active
- Activity (KARPAS-299 [14]): 80%

Reference: ChEMBL document CHEMBL1156430, “Identification of NVP-TAE684, a potent, selective, and efficacious inhibitor of NPM-ALK” (Proc Natl Acad Sci U S A, 2007)
